Measured values taken from ChEMBL document CHEMBL4017530, “Mind the Metal: A Fragment Library-Derived Zinc Impurity Binds the E2 Ubiquitin-Conjugating Enzyme Ube2T and Induces Structural Rearrangements” (J Med Chem, 2017).
Changes are numbered by the printed parent chain. Calls of active or inactive are those of the source. The calls are words filed in the database; no cut-off is given here.

Assays:
[1] = molecular target: T1, Ubiquitin-conjugating enzyme E2 T (Homo sapiens, UniProt Q9NPD8, C86K/K91R/K95R); experiment: Binding affinity to N-terminally 6xHis-Smt3 tagged human Ube2T C86K/K91R/K95R mutant expressed in Escherichia coli by ITC method
In short: (§1)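 Titrations at 25 °C with stirring at 750 rpm in 100 mM Tris pH 8.0, 100 mM NaCl, 0.5 mM TCEP. Protein at approximately 50 μM. Titrant-into-buffer control used to correct for heat of dilution. Each titration repeated at least twice.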

[2] = tested on: T2, Ubiquitin-conjugating enzyme E2 T (Homo sapiens), Q9NPD8 [C86K,K91R,K95R]; experiment: (§2) Binding affinity to N-terminally 6xHis-Smt3 tagged FANCL RING fused human Ube2T C86K/K91R/K95R mutant expressed in Escherichia coli by ITC method; in short: as §1
T2 sequence (whole entry): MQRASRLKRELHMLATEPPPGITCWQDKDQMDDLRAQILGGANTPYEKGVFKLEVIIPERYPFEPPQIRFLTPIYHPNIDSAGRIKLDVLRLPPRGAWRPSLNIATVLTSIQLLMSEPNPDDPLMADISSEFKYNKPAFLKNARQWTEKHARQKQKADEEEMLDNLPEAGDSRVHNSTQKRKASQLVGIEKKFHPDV

[3] = tested on: T2, Ubiquitin-conjugating enzyme E2 T (Homo sapiens), Q9NPD8 [C86K,K91R,K95R]; experiment: Binding affinity to N-terminally 6xHis-Smt3 tagged human Ube2T C86K/K91R/K95R mutant expressed in Escherichia coli by DSF method
In short: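 Compound ranged from 5 μM to 5 mM. Samples heated from 25 to 95 °C at 1 °C/min with fluorescence read at each step. Melting temperature shift was the read-out.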

[4] = molecular target: T3, Ubiquitin-conjugating enzyme E2 T (Homo sapiens) (UniProt Q9NPD8); experiment: Binding affinity to human 15N-labelled C-terminal flexible tail lacking Ube2T (1 to 154 residues) (unknown origin) at 500 uM by NMR spectrocopy
T3 sequence (whole entry): T2 sequence (whole entry) with K86C, R91K, R95K
In short: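 [1H-15N]-HSQC spectra recorded on 50 μM 15N-Ube2T ΔC (residues 1-154) with compound added at 100, 300 and 500 μM. Read-out was weakening or loss of resonance peaks compared with the apo spectrum.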

[5] = tested on: T2, Ubiquitin-conjugating enzyme E2 T (Homo sapiens), Q9NPD8 [C86K,K91R,K95R]; experiment: Binding affinity to biotin labeled Ube2T C86K/K91R/K95R mutant (unknown origin) assessed as association and dissociation response at 2 uM by biolayer interferometry analysis
In short: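 Bio-layer interferometry with compound at a lowest tested concentration of 2 μM. Association and dissociation responses were recorded.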

[6] = molecular target: T1, Ubiquitin-conjugating enzyme E2 T; experiment: as §2; in short: as §1
[7] = tested on: T2, Ubiquitin-conjugating enzyme E2 T (Homo sapiens), Q9NPD8 [C86K,K91R,K95R]; experiment: Binding affinity to N-terminally 6xHis-Smt3 tagged Ub fused human Ube2T C86K/K91R/K95R mutant expressed in Escherichia coli at 1.5 mM by ITC method; in short: as §1
[8] = molecular target: Ubiquitin-like modifier-activating enzyme 1 (Homo sapiens) (UniProt P22314); experiment: Inhibition of recombinant human E1 charging with ubiquitin at 20 to 100 uM after 10 mins in presence of ATP by coomassie staining based SDS PAGE analysis
[9] = molecular target: T3, Ubiquitin-conjugating enzyme E2 T (Homo sapiens); experiment: Reversible binding affinity to human 15N-labelled C-terminal flexible tail lacking Ube2T (1 to 154 residues) at 100 to 500 uM measured after overnight dialysis by NMR spectrocopy
In short: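 HSQC on 50 μM 15N-Ube2T ΔC with compound at 100, 300 and 500 μM. Compound was then removed by overnight dialysis in 50 mM potassium phosphate pH 6.8, 85 mM NaCl, 1 mM DTT. HSQC recorded again and compared with the apo peak positions.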

[10] = tested on: T2, Ubiquitin-conjugating enzyme E2 T (Homo sapiens), Q9NPD8 [C86K,K91R,K95R]; experiment: Binding affinity to N-terminally 6xHis-Smt3 tagged human Ube2T C86K/K91R/K95R mutant expressed in Escherichia coli in presence of EDTA by ITC method
In short: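 ITC at 25 °C with stirring at 750 rpm, protein approx. 50 μM. Buffer was 100 mM Tris pH 8.0, 100 mM NaCl, 0.5 mM TCEP, plus 2 mM EDTA. Heat of dilution corrected by titrant-into-buffer control. Repeated at least twice.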

Chain of Ubiquitin-like modifier-activating enzyme 1 (Homo sapiens) (P22314 whole entry, looked up, the tested form may be a part): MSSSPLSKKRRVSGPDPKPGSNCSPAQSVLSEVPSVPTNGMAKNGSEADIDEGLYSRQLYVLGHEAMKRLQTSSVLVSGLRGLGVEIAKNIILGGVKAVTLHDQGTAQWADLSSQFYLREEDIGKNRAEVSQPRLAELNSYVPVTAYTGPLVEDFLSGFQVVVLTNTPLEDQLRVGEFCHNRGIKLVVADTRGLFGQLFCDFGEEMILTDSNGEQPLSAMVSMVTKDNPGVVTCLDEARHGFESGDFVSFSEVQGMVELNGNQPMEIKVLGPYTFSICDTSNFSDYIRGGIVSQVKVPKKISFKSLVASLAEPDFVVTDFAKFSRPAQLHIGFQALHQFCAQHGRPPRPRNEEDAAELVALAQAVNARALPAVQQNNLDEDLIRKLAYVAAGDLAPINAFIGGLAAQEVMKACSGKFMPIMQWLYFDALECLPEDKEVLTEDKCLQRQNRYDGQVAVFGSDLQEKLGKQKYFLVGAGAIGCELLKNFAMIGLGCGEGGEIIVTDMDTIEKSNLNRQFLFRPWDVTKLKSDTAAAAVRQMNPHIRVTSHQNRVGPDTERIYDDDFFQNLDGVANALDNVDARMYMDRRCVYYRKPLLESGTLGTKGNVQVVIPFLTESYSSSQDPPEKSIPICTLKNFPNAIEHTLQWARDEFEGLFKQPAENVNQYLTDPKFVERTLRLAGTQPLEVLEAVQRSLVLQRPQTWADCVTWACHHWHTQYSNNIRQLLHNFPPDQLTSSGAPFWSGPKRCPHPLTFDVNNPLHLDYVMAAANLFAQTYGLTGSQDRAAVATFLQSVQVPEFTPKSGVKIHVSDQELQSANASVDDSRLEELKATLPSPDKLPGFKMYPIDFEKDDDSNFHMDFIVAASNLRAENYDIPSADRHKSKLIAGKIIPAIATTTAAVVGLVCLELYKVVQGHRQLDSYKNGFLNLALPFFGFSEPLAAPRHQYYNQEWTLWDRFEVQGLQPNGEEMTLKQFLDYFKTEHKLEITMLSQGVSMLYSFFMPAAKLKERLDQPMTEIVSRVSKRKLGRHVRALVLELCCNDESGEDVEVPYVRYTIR

| Activity [2] | Activity [3] | SMILES | further results |
| --- | --- | --- | --- |
|  | Dose-dependent effect | N=C(N)c1ccc(-n2cccn2)nc1 |  |
|  | Dose-dependent effect | Cc1cc(C)n(-c2ccc(C(=N)N)cn2)n1 | Kd [1]: 17.7 µM; Activity [4]: Active; Activity [5]: Active; Kd [6]: 21.3 µM; Activity [7]: inactive; inhibition [8]: inactive; Activity [9]: Active; Activity [10]: inactive |
|  | Dose-dependent effect | N=C(N)c1ccc(N2CCCC2)nc1 |  |

The remaining lines, values behind:

| SMILES | Activity [2] | Activity [3] | further results |
| --- | --- | --- | --- |
| [Cl-].[Cl-].[Zn+2] [ZINC CHLORIDE] |  |  | Kd [1]: 15.7 µM |
| N=C(N)c1ccc(N2CCCCC2)nc1 | inactive | inactive |  |
| CC1CCCN1c1ccc(C(=N)N)cn1 (stereo not drawn) | inactive | inactive |  |
| CC1CCN(c2ccc(C(=N)N)cn2)C1 (stereo not drawn) | inactive | inactive |  |
